CHO parental Ca – counter-screen: ATP calcium response change in parental CHO cells; parental CHO-K1, ATP-induced calcium, Fluo-8 fluorescence; inhibition, % at 5.6 µM; 330,000 tested, 0.63% active;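 active means inhibition above that plate's mean sample inhibition plus 3 SD, cut at about 26% in these data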;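 further: 0% = ATP-challenged DMSO wells and 100% = DMSO wells without ATP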
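Test system: parental CHO cells; detection: calcium-sensitive Fluo-8 fluorescence; evaluation: percent inhibition of calcium signal; also added: ATP as calcium-mobilizing challenge; repeats: one well per compound; control set: ATP-challenged DMSO wells low, unchallenged DMSO wells high; compound: single nominal dose of 5.6 µM per compound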
GPR7 antagonist – human neuropeptides B/W receptor 1 antagonism | P48145 | GPR7-expressing cells, fluorescence antagonist assay | inhibition, % at 4.4 µM | 290,000 tested, 1.1% active | AID 1861; in the data active means inhibition above about 16%, passing the limit was not always enough;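 further: cells stimulated with the agonist NPW; 0% = agonist with vehicle and 100% = vehicle without agonist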
Target sequence (P48145 whole entry, looked up): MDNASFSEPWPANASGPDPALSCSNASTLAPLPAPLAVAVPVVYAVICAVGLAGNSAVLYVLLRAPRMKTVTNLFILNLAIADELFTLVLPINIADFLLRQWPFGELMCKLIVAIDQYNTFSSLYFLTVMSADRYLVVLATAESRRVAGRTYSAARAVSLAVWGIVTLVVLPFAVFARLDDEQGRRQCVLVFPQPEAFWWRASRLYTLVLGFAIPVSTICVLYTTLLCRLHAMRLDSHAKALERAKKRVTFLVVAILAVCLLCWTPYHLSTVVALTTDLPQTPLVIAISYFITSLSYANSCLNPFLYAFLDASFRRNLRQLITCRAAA
OX1R antag-1 – antagonists of human orexin 1 receptor (OX1R); O43613; inhibition, % at 6.6 µM; AID 485270; 330,000 tested, 1.8% active; OX1R-expressing cells, FRET antagonist read-out; in the data active means inhibition mostly above about 38%, no sharp cut-off; inactive means mostly below about 40%;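 further: 0% = agonist challenge alone and 100% = reference antagonist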
OX1R antag-2 – antagonists of human orexin 1 receptor; O43613; CHO/OX1R cells, Fluo-8 calcium fluorescence, orexin A; inhibition, % at 5 µM; 330,000 tested, 0.43% active; AID 434989;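 active means inhibition above its plate's threshold, mean inhibition of all tested compounds on the plate plus 3 SD, cut at about 37% in these data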;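 further: 0% = orexin A challenge wells and 100% = SB-334867-A antagonist wells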
GalR3 antagonist – blocks the human galanin receptor 3. 360,000 tested, 0.44% active. AID 651719. O60755. HEK293 GalR3-CNG cAMP membrane potential fluorescence; galR3 body fused to GalR1 C-terminus. inhibition, % at 3 µM;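 active means inhibition above the screen-wide average plus 3 SD, cut at about 13% in these data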;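 further: forskolin and galanin both at EC90 stimulate the cells; cAMP rise reported by CNG channel membrane potential dye signal; 0% = forskolin plus galanin with DMSO and 100% = forskolin alone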
Target sequence (O60755 1-299 limits assumed): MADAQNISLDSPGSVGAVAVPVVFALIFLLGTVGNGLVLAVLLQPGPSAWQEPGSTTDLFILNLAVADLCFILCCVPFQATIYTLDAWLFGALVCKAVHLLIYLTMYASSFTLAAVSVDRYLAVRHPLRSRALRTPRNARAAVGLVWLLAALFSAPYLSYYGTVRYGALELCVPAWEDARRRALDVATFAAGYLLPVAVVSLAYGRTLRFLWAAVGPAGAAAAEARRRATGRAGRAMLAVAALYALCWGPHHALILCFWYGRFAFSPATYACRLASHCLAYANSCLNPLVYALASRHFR
GPR7 antag cf – confirmation of human GPR7 antagonists; shares compounds with GPR7 antagonist; GPR7-expressing cells, calcium fluorescence antagonist mode; inhibition, % at 4.4 µM; 2,400 tested, 52% active; in the data active means inhibition above about 24%;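 further: stimulated with the GPR7 agonist NPW; 0% = agonist plus vehicle and 100% = vehicle alone without agonist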
MCHR1 antag – MCHR1 (human) antagonism in GPR7 counter-screen. inhibition, % at 4.4 µM. MCHR1-expressing cells, fluorescence antagonist assay. 2,400 tested, 62% active. AID 2148. shares compounds with GPR7 antagonist; in the data active means inhibition above about 22%;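 further: 0% = vehicle with agonist and 100% = vehicle without agonist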
* marks the source's active call; other numbers are inactive results; nt = no result shown; ! = not confirmed by another sample. A selection: hits, their analogues and other compounds. The true share with any hit is near 3.1%.

SMILES	CHO parental Ca	GPR7 antagonist	OX1R antag-1	OX1R antag-2	GalR3 antagonist	GPR7 antag cf	MCHR1 antag
CCCCOc1ccc(Cc2c(O)nc(SC)[nH]c2=O)cc1	-4.4	-4.6	7.8	-10.3	-1.6	nt	nt
COC(=O)Nc1ccc2c(c1)N(C(=O)CCN(C)C)c1ccccc1CC2	-14.1	13.5	17.0	-16.1	-5.3	nt	nt
CCN(CC)c1ccc2cc(-c3nc4ccccc4[nH]3)c(=O)oc2c1	79.7*	28.2*	81.2*	112.8*	nt	80.9*	89.0*
Cc1ccc(NC(=O)CSc2n[nH]c(C)c2[N+](=O)[O-])cc1C	24.2	-11.0	15.6	18.9	2.1	nt	nt
N#Cc1ccccc1OCC(=O)NNC(=O)CCC1CCCC1	-10.0	nt	3.4	-5.9	-0.6	nt	nt
Cn1nnnc1SCC(=O)Nc1ccc(Oc2ccccc2)cc1	1.9	21.6*	24.6	-14.4	-2.0	13.9	18.1
O=C(O)[C@H]1CCCC[C@H]1C(=O)Nc1ccc(S(=O)(=O)N2CCCCC2)cc1	8.0	22.9*	18.2	-6.6	-8.9	-17.4	-4.9
Cc1nc(SCc2nc3c(O)cccc3[nH]2)c2oc3ccccc3c2n1	-11.9	nt	25.1	-11.5	6.1	nt	nt
CCCCNC(=NCc1cccc(C(F)(F)F)c1)Nc1ccccc1	-23.3	43.9*	15.4	-23.4	-11.8	49.2*	31.1*
COc1cc(-c2ccc(NC(=O)NC3CC3)c(OC)c2)ccc1NC(=O)NC1CC1	-16.2	-2.9	3.2	-22.4	-8.4	nt	nt
O=C(Nc1cccnc1)c1cc(-c2ccccc2O)on1	-5.3	38.5*	7.0	-7.8	-4.0	40.4*	43.3*
CCOC(=O)CSc1nc2c(sc(=S)n2Cc2ccco2)c(=O)n1-c1ccccc1	-24.1	22.5*	18.2	-17.2	-10.4	17.3	45.0*
CCOC(=O)C(C)N1C(=O)S/C(=C\c2ccc(-c3ccccc3C(=O)O)o2)C1=O (centres undefined)	4.5	0.0	2.8	-0.6	4.8	nt	nt
O=C(Nc1ccccc1N1CCOCC1)c1ccc(N2CCCC2=O)cc1	-20.4	nt	1.3	-20.9	-0.4	nt	nt
Cc1cccc2cc(CN(CCCN(C)C)C(=S)NCCc3ccccc3)c(=O)[nH]c12	-13.2	30.6*	7.6	-24.7	-6.7	48.7*	30.4*
CC(C)(C)C1CCN2CCC[C@](c3ccccc3)(C1)C2OCCCO (some centres undefined)	nt	nt	nt	nt	-5.8	nt	nt
Nc1nc2ccccc2n1CCN1CCCC1	-4.6	33.4*	23.9	-15.2	nt	-8.2	2.3
COc1ccc(C(=O)C2CCCN(C(=O)/C=C/c3ccccn3)C2)c(C)c1 (centres undefined)	-10.4	-3.5	7.9	-10.8	-5.0	nt	nt
CC1c2ccsc2CCN1C(=O)NC(=O)c1ccc(Cl)cc1 (centres undefined)	-6.7	-12.8	7.0	-13.6	-3.3	nt	nt
CCOC(=O)c1c(CSCc2ccccc2)oc2ccc(O)c(CN(C)C)c12	-3.1	40.1*	3.4	-21.6	-25.4	40.3*	67.8*
CCOc1cc(CNC2CCCC2)cc(Cl)c1OCc1ccccc1	0.5	26.1*	6.4	-0.4	-10.8	39.8*	30.0*
CN(C)S(=O)(=O)N1CCC(Oc2ccc(C(=O)NC3CCCCC3)cc2)CC1	-10.4	-14.4	17.7	-4.3	10.4	nt	nt
Cc1ccc([N+](=O)[O-])cc1S(=O)(=O)Nc1cccc(-c2ccc(N3CCOCC3)nn2)c1	-15.4	nt	7.3	-15.2	-1.9	nt	nt
CC(=O)N(CN1C(=O)c2ccccc2C1=O)c1cccc(C)c1	-18.3	10.7	13.9	-1.9	-0.4	nt	nt
O=C(Nc1ccccc1C(=O)NC(Cc1c[nH]c2ccccc12)C(=O)O)c1ccco1 (centres undefined)	-14.8	-0.9	64.6	8.5	2.6	nt	nt
SMILES	CHO parental Ca	GPR7 antagonist	OX1R antag-1	OX1R antag-2	GalR3 antagonist	GPR7 antag cf	MCHR1 antag
CC1CCCC(C)N1C(=O)COC(=O)C1CCN(S(=O)(=O)c2ccc3c(c2)OCCO3)CC1 (centres undefined)	-14.8	nt	14.8	-15.6	-3.7	nt	nt
N#CC(C#N)=C1C=C2C=C(N3CCCCCC3)CCC2CC1 (centres undefined)	nt	71.7*	nt	nt	-2.0	96.7*	109.8*
COc1cc([C@H]2c3c(cc(OC)c(O)c3OC)C[C@@H](CO)[C@@H]2CO[C@@H]2O[C@H](CO)[C@@H](O)[C@H](O)[C@H]2O)cc(OC)c1O	8.1	nt	6.3	-8.3	-7.0	nt	nt
CCCCN1CC(C)(C)[C@H](CC(=O)Nc2ccccc2)C1=O	nt	nt	nt	nt	-6.1	nt	nt
CN1C(=O)/C(=C\c2ccncc2)SC1=Nc1ccccc1	-17.6	-12.1	24.1	-29.7	-10.3	nt	nt
O=C(c1ccc2c(c1)OCO2)N(Cc1ccco1)C1(C(=O)NC2CCCCC2)CCCCC1	-34.5	41.2*	8.9	-28.2	-6.4	40.0*	42.3*
COc1ccc(CNC(=O)CSc2nnc(C)c(=O)[nH]2)cc1	-5.4	25.3*	6.0	-3.9	-7.0	-5.7	-0.1
Cc1cc(S(=O)(=O)NCc2ccccc2)ccc1OCC(=O)NCc1ccncc1	-9.1	0.0	11.6	-6.4	-0.4	nt	nt
COc1cc(OC)cc(C2=Cc3ccccc3C(CC(=O)c3ccco3)N2c2ccc(-c3cncnc3)cc2)c1 (centres undefined)	nt	nt	nt	nt	-7.2	nt	nt
CCN1CCN(C2=CC3=CC(=C(C#N)C#N)CCC3CC2)CC1 (centres undefined)	nt	59.7*	nt	nt	nt	68.3*	91.3*
Cc1cc(NC(=O)CCc2ccc(S(=O)(=O)N3CCOCC3)cc2)n(-c2ccccc2)n1	-9.7	30.2*	15.4	-3.4	-1.6	-8.8	20.8
Cc1ccc(Oc2ncnc(N)c2[N+](=O)[O-])cc1C	-1.0	-14.9	35.6	-11.9	-5.7	nt	nt
O=C(Nc1ccccc1)[C@@H]1[C@@H]2C(=O)N(c3ccc(F)cc3)C(=O)[C@@H]2[C@H]2C=CC=NN21	-8.8	26.8*	14.5	-12.7	-4.7	9.1	0.1
O=C(c1cc(-c2ccc(F)cc2)on1)N1CCCCCC1	-19.9	35.7*	21.3	-26.7	-9.3	5.2	26.2*
Cc1ccc(NC(=O)c2ccccc2F)cc1S(=O)(=O)N1CCCCCC1	-4.5	22.4*	5.4	-35.1	3.0	-9.8	53.5*
COc1ccc(CCNC(=O)COC(=O)c2ccc(Br)o2)cc1OC	-10.3	29.2*	13.8	-12.5	-4.9	-14.1	15.7
CC(C)c1ccccc1OCC(O)CN1CCN(S(=O)(=O)c2ccc([N+](=O)[O-])cc2)CC1 (centres undefined)	0.4	46.7*	9.4	-13.4	-9.8	45.0*	76.0*
CN1CCN(c2ccccc2NC(=O)COc2ccccc2)CC1	-20.4	21.6*	13.3	-27.5	-5.1	15.4	11.8
S=C(Nc1ccccc1)Nc1ccc(OCc2ccc(Cl)cc2Cl)cc1	-0.7	-7.8	12.8	-10.4	-0.4	nt	nt

From PubChem
